Results taken from article PMC3567257 (Biochemistry, 2012).
Numbering of substitutions follows the chain as printed. Where a name gives a salt, the structure may show the parent alone. Read-outs that look alike come from different tables or passages of the source. Each block holds one compound with its values, some of them ahead of it.

Tests used:
JARID1A PHD3 [1] = target: T1, JARID1A PHD3 (Homo sapiens, UniProt P29375); assay: HaloTag assay for histone peptide binding; conditions: for effect on JARID1A PHD3 binding to H3K4me3 peptide in HaloTag assay: compound 0–200 μM
T1 sequence (P29375 1601-1660): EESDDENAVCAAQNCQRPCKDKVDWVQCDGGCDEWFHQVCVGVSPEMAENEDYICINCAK
Outline: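 (HQ)5-HaloTag-JARID1A PHD3 (40 μM as added) is captured on HaloTag-ligand plates for 2 h with shaking, then washed with HBST. […] Detection uses streptavidin-HRP (1:2,000, 20 min), six washes and chemiluminescence. Diluent is StabilCoat with 0.5 mM TCEP, at ambient temperature. IC50 is fitted from relative binding versus log[inhibitor].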

GST-JARID1A PHD3 = target: T2, GST-JARID1A PHD3 (Homo sapiens, UniProt P29375); assay: Fluorescence polarization binding assay; conditions: for loss of polarization (loss of peptide binding): up to 200 μM
T2 sequence (P29375 1601-1660): T1 sequence (P29375 1601-1660)

JMJD2A DTD [2] = target: T3, JMJD2A DTD (Homo sapiens, UniProt O75164); assay: HaloTag assay counterscreen; format: binding; conditions: 0, 50, 100, 200 μM
T3 sequence (O75164 895-1011): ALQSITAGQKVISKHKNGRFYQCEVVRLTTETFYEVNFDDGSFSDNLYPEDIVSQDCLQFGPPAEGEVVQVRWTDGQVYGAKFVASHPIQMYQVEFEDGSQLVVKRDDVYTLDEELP

JARID1A PHD3 [3] = target: T1, JARID1A PHD3; assay: Zinc ejection study; format: biochemical; conditions: for zinc release from JARID1A PHD3 (PAR assay): increasing concentrations
Outline: (§1)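 His6-JARID1A PHD3 or (HQ)5-HaloTag reader-domain fusion at 5 μM was treated with increasing test compound concentrations in 10 mM PAR, 30 mM HEPES, 150 mM NaCl, pH 7.4, 5% v/v DMSO. Triplicates were shaken 10 min. A boiled DMSO-only sample served as the destabilization-induced zinc release reference. Zinc release was read as absorbance at 500 nm, with DMSO-only values subtracted.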

BHC80 PHD [4] = target: T4, BHC80 PHD (Homo sapiens, UniProt Q96BD5); assay: HaloTag assay counterscreen; format: binding; conditions: 0, 50, 100, 200 μM
T4 sequence (Q96BD5 486-543): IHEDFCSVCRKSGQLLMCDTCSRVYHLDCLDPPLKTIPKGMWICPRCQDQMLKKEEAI

RAG2 PHD [5] = target: T5, RAG2 PHD (Mus musculus, UniProt P21784); assay: HaloTag assay counterscreen; format: binding; conditions: 0, 50, 100, 200 μM
T5 sequence (P21784 414-487): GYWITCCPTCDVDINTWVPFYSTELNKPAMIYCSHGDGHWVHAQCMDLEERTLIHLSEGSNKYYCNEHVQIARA

AIRE PHD1 [6] = target: T6, AIRE PHD1 (Homo sapiens, UniProt O43918); assay: HaloTag assay counterscreen; format: binding; conditions: 0, 50, 100, 200 μM
T6 sequence (O43918 293-354): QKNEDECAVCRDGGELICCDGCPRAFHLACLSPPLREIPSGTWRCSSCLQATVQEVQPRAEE

JARID1A PHD3 D1629A = target: T7, JARID1A PHD3 D1629A (Homo sapiens, UniProt P29375, D1629A); format: binding; conditions: D1629 mutation, independent of substitution
T7 sequence (P29375 1601-1660 D1629A): T1 sequence (P29375 1601-1660) with D29A

JARID1A PHD3 D1629N = target: T8, JARID1A PHD3 D1629N (Homo sapiens, UniProt P29375, D1629N); format: binding; conditions: D1629 mutation, independent of substitution
T8 sequence (P29375 1601-1660 D1629N): T1 sequence (P29375 1601-1660) with D29N

JARID1A PHD3 [7] = target: T1, JARID1A PHD3; assay: Affinity pull down with TMR-labeled HaloTag-JARID1A PHD3; format: binding; conditions: for inhibition of JARID1A PHD3 in affinity pull down: compound 0–500 μM
Outline: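 Streptavidin-agarose beads are loaded with biotinylated histone peptide (about 300 pmol per 6.6 μL bed volume) in 1% BSA-HBST for 30 min. HaloTag-JARID1A PHD3 is prelabeled with TMR ligand (10 μM each, 15 min, dark) and used at 100 nM final with beads. Compound is 0–500 μM at 5% DMSO, 45 min ambient, dark. After three HBST washes, beads are boiled in SDS buffer, run on 12% SDS-PAGE and scanned for TAMRA fluorescence.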

AIRE PHD1 [8] = target: T6, AIRE PHD1; assay: Zinc ejection study; format: biochemical; conditions: compared with JARID1A PHD3
Outline: as §1

BHC80 PHD [9] = target: T4, BHC80 PHD; assay: Zinc ejection study; format: biochemical; conditions: compared with JARID1A PHD3
Outline: as §1

[10] = target: T9, JMJD2A double tudor domain (Homo sapiens, UniProt O75164); assay: Zinc ejection study; format: biochemical
T9 sequence (O75164 895-1011): T3 sequence (O75164 895-1011)
Outline: as §1

[11] = target: T10, wild-type (WT) JARID1A PHD3 (Homo sapiens, UniProt P29375); assay: Dose ratio; format: binding; conditions: di-N-desethylamiodarone 0, 20, 40, 80 μM; tegaserod maleate 0, 80, 160, 320 μM
T10 sequence (P29375 1601-1660): T1 sequence (P29375 1601-1660)

[12] = system: JARID1A PHD3 D1624 mutants; assay: Dose ratio; format: binding; conditions: di-N-desethylamiodarone 0, 20, 40, 80 μM; tegaserod maleate 0, 80, 160, 320 μM
Outline: (§2)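 Fluorescence polarization Schild analysis. Increasing GST-JARID1A PHD3 (wild type or mutant) is titrated against a fixed inhibitor concentration plus 3 nM H3(1–14)K4me3K14fluo probe. The EC50 is determined at each inhibitor level. The dose ratio is the fold change in EC50 with inhibitor relative to EC50 without inhibitor.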

[13] = system: JARID1A PHD3 D1629 mutants; assay: Dose ratio; format: binding; conditions: di-N-desethylamiodarone 0, 20, 40, 80 μM; tegaserod maleate 0, 80, 160, 320 μM
Outline: as §2

RAG2 PHD [14] = target: T5, RAG2 PHD; assay: Fluorescence polarization counterscreen; format: binding; conditions: NM: Not measurable within solubility limit of compound
Outline: (§3)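 Test compound titrated into GST-reader fusion at its 90% fraction-bound concentration plus 3 nM fluorescein-labeled H3(1–14) probe. Protein: AIRE PHD1 4 μM and BHC80 PHD 60 μM (K4-unmodified probe); JMJD2A DTD 4 μM and RAG2 PHD 25 μM (K4me3 probe). Buffer was 30 mM HEPES, 150 mM NaCl, pH 7.4, 0.01% Triton X-100. Triplicates read by polarization. IC50 fitted from fraction bound versus log[inhibitor].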

BHC80 PHD [15] = target: T4, BHC80 PHD; assay: Fluorescence polarization counterscreen; format: binding; conditions: H3K4-unmodified probe; NM: Not measurable within solubility limit of compound
Outline: as §3

AIRE PHD1 [16] = target: T6, AIRE PHD1; assay: Fluorescence polarization counterscreen; format: binding; conditions: H3K4-unmodified probe; NM: Not measurable within solubility limit of compound
Outline: as §3

JMJD2A DTD [17] = target: T3, JMJD2A DTD; assay: Fluorescence polarization counterscreen; format: binding
Outline: as §3

Compound: CCCCc1oc2ccccc2c1C(=O)c1cc(I)c(OCCNCC)c(I)c1 [Desethylamiodarone, desethylamiodarone]
- inhibition of JARID1A PHD3 in fluorescence polarization assay (GST-JARID1A PHD3; within the concentration range tested): Neither dimethyl-AMI analog nor desethyl-AMI significantly inhibited

Compound: c1ccc2c(c1)Nc1ccccc1S2 [phenothiazine]
- loss of polarization (loss of peptide binding) (GST-JARID1A PHD3): did not cause a significant loss in polarization
- effect on JARID1A PHD3 binding to H3K4me3 peptide in HaloTag assay (JARID1A PHD3 [1]): significantly reduced signal

Compound: O=C(O)/C=C\C(=O)O [maleate]
- effect on JARID1A PHD3 binding to H3K4me3 peptide in HaloTag assay (JARID1A PHD3 [1]): not maleate

Compound: CCCCc1oc2ccccc2c1C(=O)c1cc(I)c(OCCN(CC)CC)c(I)c1 [Amiodarone, amiodarone HCl]
- loss of peptide binding, JMJD2A DTD, HaloTag assay (JMJD2A DTD [2]): significantly affected
- zinc release from JARID1A PHD3 (PAR assay) (JARID1A PHD3 [3]): not causing zinc release
- loss of polarization (loss of peptide binding) (GST-JARID1A PHD3): did not cause a significant loss in polarization
- loss of peptide binding, BHC80 PHD, HaloTag assay (BHC80 PHD [4]): but not AIRE PHD1 or BHC80 PHD
- loss of peptide binding, RAG2 PHD, HaloTag assay (RAG2 PHD [5]): significantly affected
- loss of peptide binding, AIRE PHD1, HaloTag assay (AIRE PHD1 [6]): but not AIRE PHD1 or BHC80 PHD
- effect on JARID1A PHD3 binding to H3K4me3 peptide in HaloTag assay (JARID1A PHD3 [1]): significantly reduced signal

Compound: H3K4me3 peptide: histone H3 peptide trimethylated at lysine 4; unlabeled competitor or fluorescein-labeled H3(1–14) probe
- defect in affinity relative to wild-type (JARID1A PHD3 D1629A): greater than 10 fold
- defect in affinity relative to wild-type (JARID1A PHD3 D1629N): greater than 10 fold
- IC50 (JARID1A PHD3 [7]; read-out: experimental IC50, peptide competition in affinity pull down): 13.6 ± 4.5 µM

Compound: CCCCc1oc2ccccc2c1C(=O)c1cc(I)c(OCCN)c(I)c1 [Di-N-desethylamiodarone, di-N-desethylamiodarone]
- shift of EC50 / dose ratio with increasing fixed inhibitor [11]: increase in EC50 values
- shift of EC50 / dose ratio with increasing fixed inhibitor [12]: dose ratios were less pronounced than for WT JARID1A PHD3
- shift of EC50 / dose ratio with increasing fixed inhibitor [13]: dose ratios that remained near one

Compound: CSS(C)(=O)=O [MMTS, methyl methanethiosulfonate]
- EC50 (JARID1A PHD3 [3]; read-out: concentration for half-maximal zinc loss (PAR assay), 5 μM His6-JARID1A PHD3): 33 µM

Compound: CCc1oc2ccccc2c1C(=O)c1cc(Br)c(O)c(Br)c1 [benzbromarone]
- effect on JARID1A PHD3 binding to H3K4me3 peptide in HaloTag assay (JARID1A PHD3 [1]): but not benzbromarone, inhibited JARID1A PHD3

More lines, main results first:

- inhibition of JARID1A PHD3 by peptide competition in HaloTag assay (JARID1A PHD3 [1]; 25 μM peptide): did not significantly inhibit
Compound: unmethylated H3 peptide: histone H3 peptide unmodified at lysine 4 (ARTKQTARKSTEW; E(PEG-biotin) at position 12)

- effect on JARID1A PHD3 binding to H3K4me3 peptide in HaloTag assay (JARID1A PHD3 [1]): inhibited JARID1A PHD3
Compound: CCCCc1oc2ccc(NS(C)(=O)=O)cc2c1C(=O)c1ccc(OCCCN(CCCC)CCCC)cc1 [dronedarone]

- susceptibility to zinc ejection, AIRE PHD1 (AIRE PHD1 [8]): similarly susceptible
- susceptibility to zinc ejection, BHC80 PHD (BHC80 PHD [9]): similarly susceptible
- EC50 (JARID1A PHD3 [3]): 10 µM
- zinc release from JMJD2A double tudor domain [10]: No zinc release was observed
- inhibition of JARID1A PHD3 in affinity pull down (JARID1A PHD3 [7]): inhibited JARID1A PHD3
- effect on JARID1A PHD3 binding to H3K4me3 peptide in HaloTag assay (JARID1A PHD3 [1]): significantly reduced signal
Compound: CCN(CC)C(=S)SSC(=S)N(CC)CC [disulfiram, tetraethylthiuram disulfide]
- loss of polarization (loss of peptide binding) (GST-JARID1A PHD3): did not cause a significant loss in polarization
- loss of peptide binding, BHC80 PHD, HaloTag assay (BHC80 PHD [4]): Significant (by p-value) loss of peptide binding
- loss of peptide binding, RAG2 PHD, HaloTag assay (RAG2 PHD [5]): Significant (by p-value) loss of peptide binding
- loss of peptide binding, AIRE PHD1, HaloTag assay (AIRE PHD1 [6]): Significant (by p-value) loss of peptide binding

- shift of EC50 / dose ratio with increasing fixed inhibitor [11]: increase in EC50 values
- IC50 towards RAG2 PHD, fluorescence polarization assay (RAG2 PHD [14]): exceeded the solubility limits
- loss of peptide binding, JMJD2A DTD, HaloTag assay (JMJD2A DTD [2]): Modest reductions in binding
- zinc release from JARID1A PHD3 (PAR assay) (JARID1A PHD3 [3]): not causing zinc release
- IC50 towards BHC80 PHD, fluorescence polarization assay (BHC80 PHD [15]): exceeded the solubility limits
- IC50 (GST-JARID1A PHD3): 74 ± 16 µM
- loss of peptide binding, BHC80 PHD, HaloTag assay (BHC80 PHD [4]): Modest reductions in binding
- IC50 towards AIRE PHD1, fluorescence polarization assay (AIRE PHD1 [16]): exceeded the solubility limits
- loss of peptide binding, RAG2 PHD, HaloTag assay (RAG2 PHD [5]): Modest reductions in binding
- loss of peptide binding, AIRE PHD1, HaloTag assay (AIRE PHD1 [6]): Modest reductions in binding
- IC50 (JMJD2A DTD [17]): 95 ± 9.8 µM
- inhibition of JARID1A PHD3 in affinity pull down (JARID1A PHD3 [7]): inhibited JARID1A PHD3
- shift of EC50 / dose ratio with increasing fixed inhibitor [13]: dose ratios that remained near one
- effect on JARID1A PHD3 binding to H3K4me3 peptide in HaloTag assay (JARID1A PHD3 [1]): significantly reduced signal
Compound: [H]/N=C(/NCCCCC)N/N=C/c1c[nH]c2ccc(OC)cc12 [tegaserod, Tegaserod maleate]
- shift of EC50 / dose ratio with increasing fixed inhibitor [12]: dose ratios were less pronounced than for WT JARID1A PHD3
